High-throughput results deposited in PubChem BioAssay by Sanford-Burnham Center for Chemical Genomics.
CXCR6 block – CXCR6 (human) receptor inhibition | hit rate 0.36% among 360,000 | AID 602244 | CHO-K1 PathHunter CXCR6 beta-arrestin, luminescence | inhibition, % at 20 µM; in the data active = inhibition above about 34%, passing the limit was not always enough;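 note: antagonist mode with CXCL16 agonist at 10 nM final; 0% = 10 nM CXCL16 with DMSO and 100% = unstimulated wells without agonist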
CCR6 antag – antagonists of human CCR6 receptor; inhibition, % at 20 µM; CHO-K1 CCR6 PathHunter beta-arrestin, luminescence, CCL20-stimulated; AID 493098; P51684; hit rate 0.49% among 340,000;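 active = compounds whose inhibition of the agonist-driven luminescence signal at 20 µM reaches about 50%, limit read from the data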;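 note: cells stimulated with CCL20 at 14 nM final; plate controls were DMSO with CCL20 for no effect and DMSO without agonist for full effect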
Target sequence (P51684 whole entry, looked up): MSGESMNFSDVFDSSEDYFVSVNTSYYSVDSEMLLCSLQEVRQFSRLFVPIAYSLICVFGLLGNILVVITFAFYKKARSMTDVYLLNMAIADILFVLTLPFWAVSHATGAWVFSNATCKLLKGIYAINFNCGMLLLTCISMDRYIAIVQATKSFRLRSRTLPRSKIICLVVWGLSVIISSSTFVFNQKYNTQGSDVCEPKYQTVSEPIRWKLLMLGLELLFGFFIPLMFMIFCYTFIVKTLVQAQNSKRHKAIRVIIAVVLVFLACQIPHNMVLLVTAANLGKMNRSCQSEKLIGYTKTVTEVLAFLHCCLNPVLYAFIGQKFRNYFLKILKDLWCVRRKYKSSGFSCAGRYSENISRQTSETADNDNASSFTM
APJ antagonist – antagonists of human APJ apelin receptor. hit rate 0.32% among 330,000. CHO-K1 APJ beta-arrestin complementation, luminescence. inhibition, % at 20 µM;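 active = inhibition above about 40% at 20 µM, limit read from the data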;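 note: cells challenged with 10 nM apelin-13 agonist together with compound; plate controls were apelin-13 plus DMSO wells for no effect and DMSO wells lacking apelin-13 for full effect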
APJ agonist – activates the human apelin receptor APJ | P35414 | CHO-K1 APJ PathHunter beta-arrestin, luminescence; 0% DMSO wells, 100% apelin | activation, % at 20 µM | hit rate 0.11% among 330,000 | AID 2520;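 active = activation more than six SD over the plate average, tested at 20 µM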;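 note: 0% = DMSO alone and 100% = apelin-13 at 10 nM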
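Test system: CHO-K1 APJ beta-arrestin complementation cell line. Amount: cell density 1000 per well. Controls: DMSO negative, 10 nM Apelin-13 positive. Signal: luminescent beta-gal fragment complementation, chemiluminescent substrate. Read-out basis: agonist-driven arrestin binding to APJ. Timing: compound stimulation 90 min at 25 °C, detection 60 min.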
EBI2 antag – antagonists of human EBI2 receptor; EBI2 beta-arrestin recruitment, luminescence, 7a,25-OHC stimulated; inhibition, % at 5 µM; hit rate 0.81% among 360,000; in the data active = inhibition above about 38%;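 note: enzyme fragment complementation signal reports receptor beta-arrestin coupling in cells; 0% = agonist plus DMSO wells and 100% = wells without agonist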
APJ ag confirm – APJ receptor agonism confirmation; shares compounds with APJ agonist; CHO-K1 APJ PathHunter beta-arrestin, luminescence; activation, % at 20 µM; hit rate 10% among 310; AID 2764;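 active = activation above 40%, taking the highest of four retests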;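 note: plate controls were DMSO wells for no effect and apelin-13 at 10 nM for full effect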
* = called active by the depositor; · = no result given. A selection: hits, their analogues and other compounds. The true share with any hit is near 1.5%.

SMILES	CXCR6 block	CCR6 antag	APJ antagonist	APJ agonist	EBI2 antag	APJ ag confirm
Cc1cc(C)c2sc(N(CCCN(C)C)C(=O)c3ccc(S(=O)(=O)N4CCc5ccccc5C4)cc3)nc2c1	-3.0	·	-9.3	66.0*	-3.0	44.5*
Cc1cc2ccccn2c1C(=O)c1nc(N2CCOCC2)ncc1Cl	-0.2	-4.7	4.2	-0.4	3.2	·
O=C(NNC(=S)Nc1ccc(F)cc1)c1cccc([N+](=O)[O-])c1	-1.7	-4.6	15.7	1.8	8.1	·
c1ccc(-c2nc(N3CCCCCC3)nc(-n3ccnc3)n2)cc1	4.3	27.7	-11.9	26.2*	10.5	11.7
Cc1ccc(NC(=O)CSc2ccccc2NC(=O)c2cccc(Cl)c2)cc1Cl	-12.6	-0.8	-26.4	13.5*	-6.2	11.2
COc1ccc(OC)c2sc(N(CCCN(C)C)C(=O)c3ccc(S(=O)(=O)N4CCc5ccccc5C4)cc3)nc12	·	·	-59.4	44.7*	·	21.7
Fc1ccc2[nH]c3c(N4CCN(c5ccccc5)CC4)ncnc3c2c1	1.1	-2.6	-10.1	14.1*	-5.8	25.9
N#C/C(=C/c1ccc(-c2ccccc2)o1)c1nc(-c2cccs2)cs1	11.9	16.6	·	·	12.5	·
Cc1ccc(C)c2[nH]c(=O)c(CCNC(=O)c3cc4ccccc4o3)cc12	-8.1	-9.0	-16.4	12.5*	9.1	18.1
CCOc1ccc(NC(=O)C2CCN(S(=O)(=O)c3c(C)noc3C)CC2)cc1	-7.5	5.4	-6.7	10.6	-7.4	·
CCOc1cc2[nH]c(=S)n(CCN3CCCCC3CC)c(=O)c2cc1OCC (configuration not stated)	3.2	2.9	3.8	77.9*	21.5	38.8
O=C(NC(Cc1ccccc1)C(=O)N1CCN(S(=O)(=O)c2ccccc2F)CC1)c1ccccc1 (configuration not stated)	0.5	-0.4	6.9	26.1*	3.8	9.4
O=C(NC1CCSc2ccccc21)c1ccccc1Br (configuration not stated)	-2.4	8.4	7.1	4.5	-3.1	·
O=C(NNC(=O)c1cc(Cl)ccc1O)c1ccc(NS(=O)(=O)c2cccs2)cc1	6.6	7.6	1.6	-2.1	4.0	·
CCOc1ccc2nc3cc(NCc4ccc(OC)cc4)ccc3c(N)c2c1	-12.1	-10.2	-15.2	30.1*	-12.0	-3.8
Cc1cc(C(=O)CSc2nc3ccccc3[nH]2)c(C)n1CC1CCCO1 (configuration not stated)	-4.9	-42.9	-26.9	20.9*	-96.5	13.5
COc1ccc(Nc2cc(C)nc3ccccc23)cc1	-0.9	-1.3	-0.4	-1.6	-5.7	·
COc1ccc(-c2cc(-c3nc4ccccn4c3NCc3ccccc3)ccc2OC)cc1	15.7	6.7	-28.5	23.1*	-132.4	5.4
CCN1CCN(CCNC(=O)c2cc(Cl)c(NC(=O)C3=C(C)OCCS3)cc2OC)CC1	5.1	-6.6	-13.4	23.9*	7.0	2.3
N=c1n(CC(=O)c2cccs2)c2ccccc2n1Cc1ccccc1	0.9	6.9	-14.6	28.3*	-8.3	15.8
COc1ccccc1C(=O)Nc1nc(-c2ccc(S(=O)(=O)N3CCOCC3)cc2)cs1	-23.0	-6.7	-31.6	44.6*	-37.3	4.4
N#Cc1nc(-c2ccc(OCc3ccc(Cl)cc3)cc2)oc1N1CCOCC1	2.9	7.3	0.6	25.2*	-15.6	3.7
CCOC(=O)C1=CC[C@@H](c2cc3cc(OC)ccc3n2C)N(S(=O)(=O)c2ccc(C)cc2)[C@H]1C(=O)OCC	1.4	14.8	0.1	-2.3	4.9	·
COc1ccc(-c2nc3cc(C)c(Br)c(C)n3c2CC(C)(C)C)cc1OC	7.5	·	·	·	-4.3	·
O=C(CN(Cc1ccc(Br)cc1)S(=O)(=O)c1ccccc1)NCc1cccnc1	5.8	14.2	0.0	-2.5	-11.6	·
SMILES	CXCR6 block	CCR6 antag	APJ antagonist	APJ agonist	EBI2 antag	APJ ag confirm
COCCNC(=O)CN(Cc1ccc(F)cc1)C(=O)CCC(=O)Nc1nccs1	-3.0	10.8	-8.8	1.2	-5.4	·
COc1ccc2sc(N(CCCN(C)C)C(=O)c3ccc(S(=O)(=O)N4CCc5ccccc5C4)cc3)nc2c1	3.2	-1.5	-12.1	49.7*	12.1	34.4
O=C1COc2cc(S(=O)(=O)CCC(=O)N3CCCCC3)c(Cl)cc2N1	9.4	3.7	-3.1	-1.4	0.3	·
CS(=O)(=O)c1ccc2nc(NC(=O)Nc3cccc(Cl)c3)sc2c1	6.2	6.7	-20.0	28.1*	-5.5	15.8
CC(C)c1ccc(CC(=O)N2CCC2(C)C(=O)NS(=O)(=O)c2cccc(C#N)c2)cc1 (configuration not stated)	-6.2	·	·	·	-3.1	·
CC(C(=O)Nc1cccc(S(=O)(=O)N2CCOCC2)c1)N1CCN(C)CC1 (configuration not stated)	-11.3	4.7	1.4	-7.2	-11.1	·
CN(C)CCCN(C(=O)c1ccc(S(=O)(=O)N2CCc3ccccc3C2)cc1)c1nc2ccc(F)cc2s1	-9.1	6.1	2.4	46.8*	13.9	21.7
O=C(COC(=O)CCc1nc2ccccc2c(=O)[nH]1)Nc1ccccc1OC(F)F	0.3	14.4	30.5	-4.3	-9.1	·
COc1cc(/C=C2/CCCC(C(=O)C(F)(F)F)=C2O)ccc1O	4.9	22.3	5.3	-1.8	-4.9	·
CC1Cc2cc(S(=O)(=O)NCCC(=O)N(C)Cc3ccccc3)ccc2N1C(=O)C1CC1 (configuration not stated)	-14.5	0.6	8.9	8.3	-4.2	·
Cc1ccc(/C=N/NC(=O)CSc2nnc(-c3ccc(Cl)cc3)n2-c2ccccc2)o1	-15.6	-68.2	-215.0	17.3	-52.0	·
COc1ccc(/C(N)=N/OC(=O)c2cccc([N+](=O)[O-])c2C)cc1	-19.0	-17.1	-80.7	18.0*	12.0	17.6
O=C(c1cc2cc(Br)ccc2o1)N1CCOCC1	-4.0	12.9	16.2	-4.5	26.3	·
CCOc1cc2[nH]c(=S)n(CC3CCCN3CC)c(=O)c2cc1OCC (configuration not stated)	11.1	-8.4	16.1	17.1*	9.1	25.5
Cc1cc(NC(=O)CCC(=O)N(CC(=O)NC2CCCC2)c2cccc(F)c2)no1	3.7	6.6	-6.2	-2.7	-5.6	·
Cc1ccc(NC(=O)c2cc([N+](=O)[O-])ccc2N2CCCC2)cc1	5.0	29.1	22.5	-2.8	15.5	·
Cc1cccn2c(=O)c3cc(C(=O)NCC4CCCO4)c(=N)n(CCN4CCOCC4)c3nc12 (configuration not stated)	8.1	-1.7	-5.9	30.6*	-9.1	-4.5
COc1cccc(Nc2nc(NCC3CCCO3)c3ccccc3n2)c1 (configuration not stated)	-8.4	1.4	-11.8	14.3*	-14.0	10.1
N/C(=N\OC(=O)c1ccoc1)c1ccc(Br)cc1	-13.2	-35.0	-163.2	42.8*	-4.7	23.9
O=C(Nc1ccc(S(=O)(=O)NCC2CCCO2)cc1)C1CC(=O)N(c2ccccc2)C1 (configuration not stated)	-0.5	2.7	9.8	-3.3	5.5	·
